Results on 17 molecules are retold here after ChEMBL document CHEMBL1799956, “Convergent synthesis and biological evaluation of 2-amino-4-(3',4',5'-trimethoxyphenyl)-5-aryl thiazoles as microtubule targeting agents” (J Med Chem, 2011).

SMILES strings stand for the structures.

Assay [1] deals with LoVo. Description: Fold resistance, ratio of IC50 for human doxorubicin-resistant LoVo cells overexpressing P-gp to IC50 for human LoVo cells. Format: functional. The method in brief:
(§1)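 Fold resistance taken as the ratio of IC50 in the resistant line to IC50 in the parental line, each IC50 from dose-response curves of at least three independent experiments.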

Another assay concerns HL-60. Description: Antiproliferative activity against human HL60 cells assessed as growth inhibition after 72 hrs by MTT assay. Format: functional, cell-based. The conditions noted are these: HL-60, 72 h. In general terms: Tetrazolium assays rely on reduction of a dye to a coloured formazan, in cell work by metabolically active cells.
The test system of assay [2] is A549. Description: Fold resistance, ratio of IC50 for human taxol-resistant A549-T12 cells to IC50 for human A549 cells. The class given is functional.
The subject of assay [3] is A549. Description: Antiproliferative activity against human A549 cells assessed as growth inhibition after 72 hrs by MTT assay. Format: functional, cell-based. To be noted: A549, 72 h.
The nature of assay [4]: Antiproliferative activity against human taxol-resistant A549-T12 cells assessed as growth inhibition after 72 hrs by MTT assay. The class given is functional, cell-based. To be noted: A549, 72 h.
The species named for assay [5] is Bos taurus. Description: Displacement of [3H]colchicine from bovine brain tubulin at 5 uM. The method in brief: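 [3H]colchicine binding inhibition with tubulin at 1 μM, [3H]colchicine at 5 μM and test compound at 5 μM.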
(In a radioligand displacement assay an active substance lowers the binding of a labelled ligand.)

Assay [6] is described as follows: Inhibition of bovine brain tubulin polymerization after 20 mins by turbidimetric analysis. Also on record: species or system Bos taurus. The method in brief: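 Purified tubulin at 10 μM was used for the assembly (polymerization) inhibition assay. IC50 is the concentration inhibiting assembly.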
The test system of the next assay is Jurkat. Description: Antiproliferative activity against human Jurkat cells assessed as growth inhibition after 72 hrs by MTT assay. Format: functional, cell-based.
In assay [7] the test system is CCRF-CEM. Description: Antiproliferative activity against human CEM cells assessed as growth inhibition after 72 hrs by MTT assay. Format: functional, cell-based.
For assay [8], the system named is LoVo. Description: Antiproliferative activity against human doxorubicin-resistant LoVo cells overexpressing P-gp assessed as growth inhibition after 72 hrs by MTT assay. The class given is functional, cell-based.
The subject of assay [9] is CCRF-CEM. Description: Fold resistance, ratio of IC50 for human vinblastine-resistant CEM/VBL100 cells overexpressing P-gp to IC50 for human CEM cells. The class given is functional. An outline of the steps:
as §1

The subject of another assay is HT-29. Description: Antiproliferative activity against human HT-29 cells assessed as growth inhibition after 72 hrs by MTT assay. Format: functional, cell-based. To be noted: HT-29, 72 h.
A further assay relates to K562. Description: Antiproliferative activity against human K562 cells assessed as growth inhibition after 72 hrs by MTT assay. The class given is functional, cell-based. To be noted: K562, 72 h.
Assay [10] can be described thus: Antiproliferative activity against human vinblastine-resistant CEM/VBL100 cells overexpressing P-gp assessed as growth inhibition after 72 hrs by MTT assay. The conditions noted are these: CEM/VBL100, 72 h. The class given is functional, cell-based.
For a further assay, the system named is HeLa. Description: Antiproliferative activity against human HeLa cells assessed as growth inhibition after 72 hrs by MTT assay. The class given is functional, cell-based.
For another assay, the system named is MCF7. Description: Antiproliferative activity against human MCF7 cells assessed as growth inhibition after 72 hrs by MTT assay. To be noted: MCF7, 72 h. Format: functional, cell-based.
The subject of assay [11] is LoVo. Description: Antiproliferative activity against human LoVo cells assessed as growth inhibition after 72 hrs by MTT assay. Format: functional, cell-based.
The species named for assay [12] is Bos taurus. Description: Ratio of combretastatin A-4 IC50 to compound IC50 for bovine brain tubulin.

By IC50 is commonly meant the point on the concentration scale where inhibition reaches its midpoint. As usually defined, the inhibition is how much of the control response was suppressed. The low end stands for little suppression, the high end for strong suppression. For `CCOc1ccc(-c2sc(N)nc2-c2cc(OC)c(OC)c(OC)c2)cc1Cl`, the “Ratio IC50” value in the assay with LoVo [1] is 0.9; with A549 [2], 0.8; in the assay on CCRF-CEM [9], 0.5. Moreover, the IC50 in the assay with HL-60 came out at 0.27 nM; in the assay with A549 [3], 11.2 nM; in assay [4], 8.5 nM; in assay [6] it was 890 nM; in the assay on Jurkat, 0.06 nM; in the assay with CCRF-CEM [7], 1.4 nM. Moreover, the half-inhibitory concentration (IC50) in the assay on LoVo [8] was 1.7 nM; in the assay on HT-29 it was 15.6 nM; with K562 it was 8.8 nM; in assay [10], 0.7 nM; in the assay on HeLa, 0.91 nM; with MCF7, 14.1 nM. Besides, the IC50 with LoVo [11] is 2 nM. In the assay filed under Bos taurus [5], this molecule returned an inhibition of 87%.

`COc1ccc(-c2sc(N)nc2-c2cc(OC)c(OC)c(OC)c2)cc1C`: the IC50 in the assay on HL-60 was determined as 4 nM; in the assay on A549 [3], 305 nM; in assay [6], 1100 nM; in the assay on Jurkat, 21.5 nM; in the assay on HT-29, 24 nM; in the assay with K562, 67.6 nM. The figures for the half-inhibitory concentration (IC50) in the assay on HeLa and with MCF7 were 2.6 nM and 58.7 nM, respectively. This molecule also gave an inhibition in the assay filed under Bos taurus [5] of 72%.

Regarding `COc1ccc(-c2sc(N)nc2-c2cc(OC)c(OC)c(OC)c2)cc1OC`, the IC50 with HL-60 is 301 nM; in the assay with A549 [3], 1800 nM; in the assay on Jurkat, 319 nM; in the assay with HT-29, 432 nM; in the assay on K562, 829 nM; in the assay on HeLa, 249 nM. The concentration for half-maximal inhibition (IC50) in the assay on MCF7 was 1170 nM.

Consider `COc1ccc(-c2sc(N)nc2-c2cc(OC)c(OC)c(OC)c2)cc1`, for which the “Ratio IC50” value was determined as 0.25 in the assay on LoVo [1], 0.6 with A549 [2] and 0.1 in the assay with CCRF-CEM [9]. The half-maximal inhibitory concentration (IC50) was determined as 3.2 nM with HL-60; 20.2 nM in the assay with A549 [3]; 11.4 nM in assay [4]; 1100 nM in [6]; 2.1 nM with Jurkat; 7.7 nM with CCRF-CEM [7]. For the same molecule, the IC50 was 0.8 nM with LoVo [8]; 11.7 nM in the assay with HT-29; 5.1 nM in the assay with K562; 1.2 nM in assay [10]; 2.3 nM in the assay with HeLa; 60.9 nM in the assay on MCF7. Moreover, the half-maximal inhibitory concentration (IC50) in the assay on LoVo [11] was determined as 3.1 nM. In the assay filed under Bos taurus [5], the inhibition came out at 79%.

With `COc1cc(-c2nc(N)sc2-c2cccc3ccccc23)cc(OC)c1OC`, the half-inhibitory concentration (IC50) with HL-60 was 8660 nM; with A549 [3], 6320 nM; in the assay on Jurkat, 4690 nM; in the assay with HT-29 it was greater than 10000 nM; in the assay on K562, 9030 nM; in the assay with HeLa, 3860 nM. For the same molecule, the IC50 in the assay with MCF7 is greater than 10000 nM.

For the molecule `COc1ccc(-c2sc(N)nc2-c2cc(OC)c(OC)c(OC)c2)cc1F`, the concentration for half-maximal inhibition (IC50) in the assay on HL-60 was 6.1 nM; with A549 [3] it was 3.1 nM; in [6], 1200 nM; in the assay on Jurkat it was 7.3 nM; in the assay with HT-29, 5.7 nM; in the assay on K562, 6 nM. In addition, the half-maximal inhibitory concentration (IC50) in the assay on HeLa came to 2 nM; in the assay on MCF7 it was 18.6 nM. Moreover, the inhibition in the assay listed under Bos taurus [5] came out at 81%.

On to `COc1cc(-c2nc(N)sc2-c2ccc(C)cc2)cc(OC)c1OC`, for which the IC50 in the assay on HL-60 turned out to be 3.9 nM; with A549 [3] it was 42.8 nM; in [6] it was 440 nM; in the assay with Jurkat, 3.9 nM; with HT-29 it was 12.4 nM; in the assay with K562, 58.7 nM. In addition, the results for the half-maximal inhibitory concentration (IC50) with HeLa and with MCF7 were 0.73 nM and 280 nM, respectively. Further, in the assay filed under Bos taurus [5], the inhibition worked out at 88%. Also, the Ratio IC50 in the assay filed under Bos taurus [12] came out at 3.

On to `COc1cc(-c2nc(N)sc2-c2cc3ccccc3s2)cc(OC)c1OC`, for which the IC50 was determined as 0.9 nM in the assay on HL-60; 16 nM with A549 [3]; 2000 nM in assay [6]; 0.6 nM in the assay with Jurkat; 19.1 nM in the assay with HT-29; 19.6 nM in the assay with K562. Besides, the IC50 stood at 2.8 nM in the assay on HeLa and 47 nM with MCF7. In the assay listed under Bos taurus [5], this molecule displayed an inhibition of 86%.

On to `COc1cc(-c2nc(N)sc2-c2ccccc2)cc(OC)c1OC`, for which the IC50 in the assay on HL-60 was found to be 3640 nM; in the assay on A549 [3] it was 9600 nM; in the assay on Jurkat it was 3830 nM; in the assay with HT-29, 7920 nM; in the assay on K562 it was 8500 nM; in the assay on HeLa, 3090 nM. Also, the concentration for half-maximal inhibition (IC50) in the assay on MCF7 was greater than 10000 nM.

As to `COc1ccc(-c2sc(N)nc2-c2cc(OC)c(OC)c(OC)c2)cc1Cl`, the IC50 in the assay with HL-60 is 2.8 nM; in the assay with A549 [3] it was 37.7 nM; in assay [6] it was 880 nM; with Jurkat, 2.9 nM; in the assay with HT-29 it was 12.8 nM; in the assay on K562, 36.1 nM. For the same molecule, the IC50 was determined as 1.6 nM in the assay on HeLa and 27.3 nM in the assay with MCF7. For the same molecule, in the assay listed under Bos taurus [5], the inhibition came out at 77%.

With `COc1cccc(-c2sc(N)nc2-c2cc(OC)c(OC)c(OC)c2)c1`, the half-inhibitory concentration (IC50) is 118 nM in the assay with HL-60; 2370 nM with A549 [3]; 48.4 nM with Jurkat; 239 nM with HT-29; 728 nM in the assay with K562; 209 nM with HeLa. Also, in the assay on MCF7, the half-maximal inhibitory concentration (IC50) is 476 nM.

For `COc1cccc2c1C(=O)c1c(O)c3c(c(O)c1C2=O)C[C@@](O)(C(=O)CO)C[C@@H]3O[C@H]1C[C@H](N)[C@H](O)[C@H](C)O1` [DOXORUBICIN], the “Ratio IC50” value with LoVo [1] is listed as 109.6. The IC50 in the assay on LoVo [11] turned out to be 120 nM.

With `CCc1ccc(-c2sc(N)nc2-c2cc(OC)c(OC)c(OC)c2)cc1`, the IC50 turned out to be 1.1 nM in the assay with HL-60; 238 nM in the assay on A549 [3]; 1100 nM in [6]; 4.1 nM with Jurkat; 54.1 nM in the assay with HT-29; 49.7 nM in the assay on K562. The half-inhibitory concentration (IC50) with HeLa is 1 nM; in the assay on MCF7 it was 117 nM. This molecule also showed an inhibition in the assay filed under Bos taurus [5] of 73%.

On to `COc1cc(-c2nc(N)sc2-c2ccc3ccccc3c2)cc(OC)c1OC`, for which the IC50 is 2.7 nM with HL-60; 3.8 nM with A549 [3]; 740 nM in [6]; 3.3 nM with Jurkat; 23.9 nM in the assay on HT-29; 22.1 nM with K562. Moreover, the concentration for half-maximal inhibition (IC50) with HeLa worked out at 1.6 nM; with MCF7, 51.2 nM. The molecule further showed an inhibition in the assay listed under Bos taurus [5] of 94%.

Take `CC[C@]1(O)C[C@@H]2CN(CCc3c([nH]c4ccccc34)[C@@](C(=O)OC)(c3cc4c(cc3OC)N(C)[C@H]3[C@@](O)(C(=O)OC)[C@H](OC(C)=O)[C@]5(CC)C=CCN6CC[C@]43[C@@H]65)C2)C1` [VINBLASTINE]: the IC50 with CCRF-CEM [7] was 4.1 nM; in [10], 230 nM. Besides, in the assay with CCRF-CEM [9], the “Ratio IC50” value is 56.1.

With `COc1cc(-c2nc(N)sc2-c2ccc(C(F)(F)F)cc2)cc(OC)c1OC`, the IC50 in the assay with HL-60 was 5.1 nM; in the assay with A549 [3] it was 357 nM; in [6], 4000 nM; with Jurkat it was 8.5 nM; with HT-29 it was 221 nM; in the assay on K562, 7.6 nM. The IC50 with HeLa came out at 3.2 nM; in the assay on MCF7, 0.4 nM. The molecule also gave an inhibition in the assay filed under Bos taurus [5] of 25%.

Take `CC(=O)O[C@H]1C(=O)[C@@]2(C)[C@H]([C@H](OC(=O)c3ccccc3)[C@]3(O)C[C@H](OC(=O)[C@H](O)[C@@H](NC(=O)c4ccccc4)c4ccccc4)C(C)=C1C3(C)C)[C@]1(OC(C)=O)CO[C@@H]1C[C@@H]2O` [PACLITAXEL]: in the assay with A549 [2], the “Ratio IC50” value is 10.4. The IC50 in the assay with A549 [3] was determined as 7.2 nM; in assay [4], 75.2 nM.
